From ChEMBL document CHEMBL1132446, “Design, synthesis, and evaluation of Phe-Gly mimetics: heterocyclic building blocks for pseudopeptides” (J Med Chem, 1999)
Numbered stars: 1 amine (or outer) side, 2 acyl side, 3 side chain; on linkers, the order of the positions; unused ones are H or OH. Square brackets hold non-standard residues; d marks the D form. Peptide text beside a SMILES is read from it. X9 = O=C(Cc1nnc([C@H](Cc2ccccc2)N[*:1])[nH]1)[*:2]; X7 = O=C(c1nnc([C@H](Cc2ccccc2)N[*:1])[nH]1)[*:2]; X3 = O=C(c1nnc([C@H](Cc2ccccc2)N[*:1])o1)[*:2]; X4 = O=C(c1noc([C@H](Cc2ccccc2)N[*:1])n1)[*:2]

What was measured:
Substance-P receptor = Substance-P receptor (Rattus norvegicus, UniProt P14600); assay: Affinity for rat Tachykinin receptor 1 determined in displacement screening by using radioligand 3,4-[3H]-(L-Pro e2) SP.
Sequence of Substance-P receptor (P14600 whole entry): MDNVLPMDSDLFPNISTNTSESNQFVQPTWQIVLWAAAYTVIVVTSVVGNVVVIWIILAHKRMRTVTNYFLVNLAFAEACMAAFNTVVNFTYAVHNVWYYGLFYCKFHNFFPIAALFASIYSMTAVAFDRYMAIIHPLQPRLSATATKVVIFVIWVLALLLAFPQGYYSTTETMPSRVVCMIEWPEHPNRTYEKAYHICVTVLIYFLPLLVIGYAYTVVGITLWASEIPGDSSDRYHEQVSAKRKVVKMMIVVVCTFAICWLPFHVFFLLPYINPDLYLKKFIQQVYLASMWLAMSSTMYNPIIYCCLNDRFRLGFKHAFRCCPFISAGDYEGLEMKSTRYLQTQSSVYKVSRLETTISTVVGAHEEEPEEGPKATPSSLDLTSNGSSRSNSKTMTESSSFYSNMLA

Mu-type opioid receptor [1] = molecular target: T1, Mu-type opioid receptor (Rattus norvegicus, UniProt P33535); assay: The compound was tested for binding affinity towards rat Opioid receptor mu 1 by displacing [3H]DAMGO.
T1 sequence (P33535 whole entry): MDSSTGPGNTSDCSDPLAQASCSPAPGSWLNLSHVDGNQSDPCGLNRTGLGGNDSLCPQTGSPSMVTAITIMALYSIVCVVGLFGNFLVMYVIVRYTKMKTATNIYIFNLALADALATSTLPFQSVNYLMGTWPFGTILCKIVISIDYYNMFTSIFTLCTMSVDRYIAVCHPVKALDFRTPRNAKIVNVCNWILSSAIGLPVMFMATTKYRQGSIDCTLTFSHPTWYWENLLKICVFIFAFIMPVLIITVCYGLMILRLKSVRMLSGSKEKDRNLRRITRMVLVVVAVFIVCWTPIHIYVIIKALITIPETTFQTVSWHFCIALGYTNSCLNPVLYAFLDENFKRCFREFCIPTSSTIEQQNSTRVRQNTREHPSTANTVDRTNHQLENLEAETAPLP

[2] = Retention time of the compound.
In short: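 Analytical reversed-phase HPLC on a C-18 column (8 × 100 mm), eluting with CH3CN/H2O/0.1% TFA gradients. The gradient differs by compound: 0-60% at 1 mL/min over 30 min, or 5-65%, 20-60% or 0-60% at 0.5 mL/min over 30 min.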

Mu-type opioid receptor [3] = molecular target: T1, Mu-type opioid receptor; assay: The compound was tested for binding affinity towards [3H]DAMGO, in rat Opioid receptor mu 1
In short: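 Rat whole-brain (minus cerebellum) membranes from sucrose homogenisation, differential centrifugation and hypotonic lysis, in 50 mM Tris-HCl pH 7.4. […] Incubation 30 min at 25 °C, ended by filtration on PEI-soaked GF-C filters. Triplicates, three experiments, IC50 as mean ± SEM.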

| Compound | IC50 (Substance-P receptor) | Retention time [2] | other results |
| --- | --- | --- | --- |
| C[C@@H](NC(=O)[C@@H](N)Cc1ccc(O)cc1)C(=O)N[C@@H](Cc1ccccc1)c1nc(C(=O)N[C@@H](Cc2ccc(O)cc2)C(=O)N2CCC[C@H]2C(=O)N[C@@H](CO)C(N)=O)no1 | > 1000 nM |  | IC50 (Mu-type opioid receptor [1]): 17 nM |
| C[C@@H](NC(=O)[C@@H](N)Cc1ccc(O)cc1)C(=O)N[C@@H](Cc1ccccc1)c1n[nH]c(CN[C@@H](Cc2ccc(O)cc2)C(=O)N2CCC[C@H]2C(=O)N[C@@H](CO)C(N)=O)n1 |  | 20.2 min |  |
| C[C@@H](NC(=O)[C@@H](N)Cc1ccc(O)cc1)C(=O)N[C@@H](Cc1ccccc1)c1nnc(CN[C@@H](Cc2ccc(O)cc2)C(=O)N2CCC[C@H]2C(=O)N[C@@H](CO)C(N)=O)o1 |  | 34 min |  |
| C[C@@H](NC(=O)[C@@H](N)Cc1ccc(O)cc1)C(=O)N[C@@H](Cc1ccccc1)C(=O)NCC(=O)N[C@@H](Cc1ccc(O)cc1)C(=O)N1CCC[C@H]1C(=O)N[C@@H](CO)C(N)=O [DERMORPHIN] | > 1000 nM |  | IC50 (Mu-type opioid receptor [3]): 6.2 nM |
| CSCC[C@H](NC(=O)[C@H](CC(C)C)NC(=O)Cc1noc([C@H](Cc2ccccc2)NC(=O)[C@H](Cc2ccccc2)NC(=O)[C@H](CCC(N)=O)NC(=O)[C@H](CCC(N)=O)NC(=O)[C@@H]2CCCN2C(=O)[C@H](CCCCN)NC(=O)[C@@H]2CCCN2C(=O)[C@@H](N)CCCN=C(N)N)n1)C(N)=O (stereo in doubt; form 2) | 307 nM |  |  |
| C[C@@H](NC(=O)[C@@H](N)Cc1ccc(O)cc1)C(=O)N[C@@H](Cc1ccccc1)c1nc(CN[C@@H](Cc2ccc(O)cc2)C(=O)N2CCC[C@H]2C(=O)N[C@@H](CO)C(N)=O)no1 |  | 21 min |  |
| C[C@@H](NC(=O)[C@@H](N)Cc1ccc(O)cc1)C(=O)N[C@@H](Cc1ccccc1)c1nnc(C(=O)N[C@@H](Cc2ccc(O)cc2)C(=O)N2CCC[C@H]2C(=O)N[C@@H](CO)C(N)=O)[nH]1 | > 1000 nM |  | IC50 (Mu-type opioid receptor [1]): 490 nM |
| CC(C)(C)OC(=O)N[C@@H](Cc1ccccc1)c1nc(CCO)no1 |  | 30.9 min |  |
| CSCC[C@H](NC(=O)[C@H](CC(C)C)NC(=O)c1nnc([C@H](Cc2ccccc2)NC(=O)[C@H](Cc2ccccc2)NC(=O)[C@H](CCC(N)=O)NC(=O)[C@H](CCC(N)=O)NC(=O)[C@@H]2CCCN2C(=O)[C@H](CCCCN)NC(=O)[C@@H]2CCCN2C(=O)[C@@H](N)CCCNC(=N)N)[nH]1)C(N)=O (H-RPKPQQF[X7]LM-NH2) | > 1000 nM |  |  |
| C[C@@H](NC(=O)[C@@H](N)Cc1ccc(O)cc1)C(=O)N[C@@H](Cc1ccccc1)c1nnc(N[C@@H](Cc2ccc(O)cc2)C(=O)N2CCC[C@H]2C(=O)N[C@@H](CO)C(N)=O)o1 |  | 22 min |  |
| CCOC(=O)Cc1n[nH]c([C@H](Cc2ccccc2)NC(=O)OC(C)(C)C)n1 |  | 22.1 min |  |
| C[C@@H](NC(=O)[C@@H](N)Cc1ccc(O)cc1)C(=O)NCC(=O)N(C)[C@@H](Cc1ccccc1)C(=O)NCCO [DAMGO] | > 1000 nM |  |  |
| C[C@@H](NC(=O)[C@@H](N)Cc1ccc(O)cc1)C(=O)N[C@@H](Cc1ccccc1)c1n[nH]c(CC(=O)N[C@@H](Cc2ccc(O)cc2)C(=O)N2CCC[C@H]2C(=O)N[C@@H](CO)C(N)=O)n1 | > 1000 nM |  | IC50 (Mu-type opioid receptor [1]): 21 nM |
| C[C@@H](NC(=O)[C@@H](N)Cc1ccc(O)cc1)C(=O)N[C@@H](Cc1ccccc1)c1nc(CC(=O)N[C@@H](Cc2ccc(O)cc2)C(=O)N2CCC[C@H]2C(=O)N[C@@H](CO)C(N)=O)no1 | > 1000 nM |  | IC50 (Mu-type opioid receptor [1]): 12 nM |
| CSCC[C@H](NC(=O)[C@H](CC(C)C)NC(=O)c1nnc([C@H](Cc2ccccc2)NC(=O)[C@H](Cc2ccccc2)NC(=O)[C@H](CCC(N)=O)NC(=O)[C@H](CCC(N)=O)NC(=O)[C@@H]2CCCN2C(=O)[C@H](CCCCN)NC(=O)[C@@H]2CCCN2C(=O)[C@@H](N)CCCNC(=N)N)o1)C(N)=O (H-RPKPQQF[X3]LM-NH2) | > 1000 nM |  |  |
| C[C@@H](NC(=O)[C@@H](N)Cc1ccc(O)cc1)C(=O)N[C@@H](Cc1ccccc1)c1nc(N[C@@H](Cc2ccc(O)cc2)C(=O)N2CCC[C@H]2C(=O)N[C@@H](CO)C(N)=O)no1 |  | 22.7 min |  |
| C[C@@H](NC(=O)[C@@H](N)Cc1ccc(O)cc1)C(=O)N[C@@H](Cc1ccccc1)c1nnc(CC(=O)N[C@@H](Cc2ccc(O)cc2)C(=O)N2CCC[C@H]2C(=O)N[C@@H](CO)C(N)=O)o1 | > 1000 nM |  | IC50 (Mu-type opioid receptor [1]): 31 nM |
| C[C@@H](NC(=O)[C@@H](N)Cc1ccc(O)cc1)C(=O)N[C@@H](Cc1ccccc1)c1nnc(C(=O)N[C@@H](Cc2ccc(O)cc2)C(=O)N2CCC[C@H]2C(=O)N[C@@H](CO)C(N)=O)o1 | > 1000 nM |  | IC50 (Mu-type opioid receptor [1]): 20 nM |
| C[C@@H](NC(=O)[C@@H](N)Cc1ccc(O)cc1)C(=O)N[C@@H](Cc1ccccc1)c1n[nH]c(N[C@@H](Cc2ccc(O)cc2)C(=O)N2CCC[C@H]2C(=O)N[C@@H](CO)C(N)=O)n1 |  | 20.6 min |  |
| CSCC[C@H](NC(=O)[C@H](CC(C)C)NC(=O)c1noc([C@H](Cc2ccccc2)NC(=O)[C@H](Cc2ccccc2)NC(=O)[C@H](CCC(N)=O)NC(=O)[C@H](CCC(N)=O)NC(=O)[C@@H]2CCCN2C(=O)[C@H](CCCCN)NC(=O)[C@@H]2CCCN2C(=O)[C@@H](N)CCCN=C(N)N)n1)C(N)=O (H-RPKPQQF[X4]LM-NH2) | > 1000 nM |  |  |
| CSCC[C@H](NC(=O)[C@H](CC(C)C)NC(=O)Cc1noc([C@H](Cc2ccccc2)NC(=O)[C@H](Cc2ccccc2)NC(=O)[C@H](CCC(N)=O)NC(=O)[C@H](CCC(N)=O)NC(=O)[C@@H]2CCCN2C(=O)[C@H](CCCCN)NC(=O)[C@@H]2CCCN2C(=O)[C@@H](N)CCCN=C(N)N)n1)C(N)=O (stereo in doubt; form 1) | > 1000 nM |  |  |
| CSCC[C@H](NC(=O)[C@H](CC(C)C)NC(=O)Cc1nnc([C@H](Cc2ccccc2)NC(=O)[C@H](Cc2ccccc2)NC(=O)[C@H](CCC(N)=O)NC(=O)[C@H](CCC(N)=O)NC(=O)[C@@H]2CCCN2C(=O)[C@H](CCCCN)NC(=O)[C@@H]2CCCN2C(=O)[C@@H](N)CCCNC(=N)N)[nH]1)C(N)=O (H-RPKPQQF[X9]LM-NH2) | > 1000 nM |  |  |
